Laboratory results published in ChEMBL document CHEMBL2163252, “Azapeptide analogues of the growth hormone releasing peptide 6 as cluster of differentiation 36 receptor ligands with reduced affinity for the growth hormone secretagogue receptor 1a” (J Med Chem, 2012).
Starred links: 1 amine or outer side, 2 acyl side, 3 side chain; linkers in the order of their positions; H or OH if unused. Non-standard residues stand in square brackets, D forms with d. Residues, ends and D or L forms follow the SMILES beside them. dTrp(2-Me) = Cc1[nH]c2ccccc2c1C[C@@H](N)C(=O)O; azaTyr = O=C(N(Cc1ccc(O)cc1)N[*:1])[*:2]; azaPhe = O=C(N(Cc1ccccc1)N[*:1])[*:2]; X1 = O=C(N(CCc1ccccc1)N[*:1])[*:2]; azaLeu = CC(C)CN(N[*:1])C(=O)[*:2]; azaPro = O=C(N1CCCN1[*:1])[*:2]; Aib = CC(C)(N)C(=O)O; azaGly = NNC(=O)O

What was measured:
[1] = target: Growth hormone secretagogue receptor type 1 (Homo sapiens, UniProt Q92847); assay: Displacement of [125I]ghrelin expressed in LLC-PK1 cells incubated for 1 hr by gamma counting method; assay type: cell-based
Procedure, shortened: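 Membranes from LLC-PK1 cells transiently transfected with GHS-R1a (CaPO₄; harvested 24 h later; freeze/thaw lysis, 10000g), 10 μg protein/tube. Incubated with ¹²⁵I-ghrelin (40,000 cpm) and competitor 10⁻¹² to 10⁻⁵ M, 1 h at RT, in Tris/MgCl₂/EDTA/bacitracin buffer pH 7.3. Nonspecific binding set with 10⁻⁵ M competitor. Bound separated by filtration on PEI-soaked GF/C filters, gamma counted.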

Platelet glycoprotein 4 = Platelet glycoprotein 4 (Rattus norvegicus, UniProt Q07969); assay: Displacement of photoactivatable [125I]-Tyr-Bpa-Ala-Hexarelin from CD36 in Sprague-Dawley rat cardiac membranes incubated for 60 mins by densitometry; assay type: cell membranes, Membrane
[2] = Antiangiogenic effect in […] mouse microvascular choroid explants assessed as choroid sprouting at 10^-7 M after 4 days (reference value: 53%); assay type: functional

Sequence of Platelet glycoprotein 4 (Q07969 whole entry): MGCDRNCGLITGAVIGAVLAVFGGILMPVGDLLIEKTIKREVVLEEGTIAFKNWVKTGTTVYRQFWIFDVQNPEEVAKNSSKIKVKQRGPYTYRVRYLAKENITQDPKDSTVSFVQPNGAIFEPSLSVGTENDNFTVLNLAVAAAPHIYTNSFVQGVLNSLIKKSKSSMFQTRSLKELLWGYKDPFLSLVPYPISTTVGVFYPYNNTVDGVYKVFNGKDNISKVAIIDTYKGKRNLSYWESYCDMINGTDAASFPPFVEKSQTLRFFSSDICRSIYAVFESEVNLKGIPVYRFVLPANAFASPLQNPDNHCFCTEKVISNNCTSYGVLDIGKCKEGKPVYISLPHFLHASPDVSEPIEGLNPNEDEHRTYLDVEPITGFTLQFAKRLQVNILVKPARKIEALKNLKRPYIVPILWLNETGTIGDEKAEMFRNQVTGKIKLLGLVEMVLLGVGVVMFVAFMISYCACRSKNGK
Sequence of Growth hormone secretagogue receptor type 1 (Q92847 whole entry): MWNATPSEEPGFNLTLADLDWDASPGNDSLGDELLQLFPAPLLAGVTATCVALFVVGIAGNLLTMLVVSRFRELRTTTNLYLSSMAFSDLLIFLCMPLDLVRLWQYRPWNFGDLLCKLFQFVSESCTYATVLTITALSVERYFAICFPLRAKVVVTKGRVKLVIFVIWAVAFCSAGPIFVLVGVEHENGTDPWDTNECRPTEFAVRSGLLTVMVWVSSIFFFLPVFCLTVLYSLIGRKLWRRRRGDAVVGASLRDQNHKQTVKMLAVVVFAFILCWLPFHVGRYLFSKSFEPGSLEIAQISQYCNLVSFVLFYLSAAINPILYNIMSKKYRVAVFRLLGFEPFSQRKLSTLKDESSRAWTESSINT

| Structure (SMILES) | IC50 [1] | IC50 (Platelet glycoprotein 4) | Activity [2] |
| --- | --- | --- | --- |
| C[C@H](NC(=O)[C@H](C)NC(=O)N(Cc1ccccc1)NC(=O)C(N)Cc1cnc[nH]1)C(=O)N[C@H](Cc1ccccc1)C(=O)N[C@@H](CCCCN)C(N)=O (some centres undefined) | > 10 µM | > 10 µM | – |
| C[C@H](NC(=O)[C@H](C)NC(=O)N(Cc1ccc(O)cc1)NC(=O)C(N)Cc1cnc[nH]1)C(=O)N[C@H](Cc1ccccc1)C(=O)N[C@@H](CCCCN)C(N)=O (some centres undefined) | > 10 µM | > 10 µM | – |
| CC(C)CN(NC(=O)[C@@H](Cc1c[nH]c2ccccc12)NC(=O)[C@H](C)N)C(=O)N[C@@H](Cc1c[nH]c2ccccc12)C(=O)N[C@H](Cc1ccccc1)C(=O)N[C@@H](CCCCN)C(N)=O | – | 6.66 µM | – |
| NCCCC[C@H](NC(=O)[C@@H](Cc1ccccc1)NC(=O)[C@@H]1CCCN1C(=O)NNC(=O)[C@@H](Cc1c[nH]c2ccccc12)NC(=O)[C@@H](N)Cc1cnc[nH]1)C(N)=O | > 10 µM | > 10 µM | – |
| C[C@H](NC(=O)N1CCCN1C(=O)[C@@H](N)Cc1cnc[nH]1)C(=O)N[C@@H](Cc1c[nH]c2ccccc12)C(=O)N[C@H](Cc1ccccc1)C(=O)N[C@@H](CCCCN)C(N)=O | > 10 µM | > 10 µM | – |
| CCC(=O)N[C@H](Cc1c[nH]c2ccccc12)C(=O)NN(CC(C)C)C(=O)N[C@@H](Cc1c[nH]c2ccccc12)C(=O)N[C@H](Cc1ccccc1)C(=O)N[C@@H](CCCCN)C(N)=O | 3.86 µM | > 10 µM | – |
| CC(C)CN(NC(=O)[C@@H](Cc1c[nH]c2ccccc12)NC(=O)[C@@H](C)N)C(=O)N[C@@H](Cc1c[nH]c2ccccc12)C(=O)N[C@H](Cc1ccccc1)C(=O)N[C@@H](CCCCN)C(N)=O | – | 13.3 µM | – |
| CC(C)CN(NC(=O)[C@@H](Cc1c[nH]c2ccccc12)NC(=O)CN)C(=O)N[C@@H](Cc1c[nH]c2ccccc12)C(=O)N[C@H](Cc1ccccc1)C(=O)N[C@@H](CCCCN)C(N)=O | 5.41 µM | 10.5 µM | – |
| CC(C)CN(NC(=O)[C@@H](Cc1c[nH]c2ccccc12)NC(=O)[C@@H]1CCCN1)C(=O)N[C@@H](Cc1c[nH]c2ccccc12)C(=O)N[C@H](Cc1ccccc1)C(=O)N[C@@H](CCCCN)C(N)=O | 1.17 µM | 7.97 µM | – |
| CC(C)CN(NC(=O)[C@@H](Cc1c[nH]c2ccccc12)NC(=O)[C@@H](N)Cc1cnc[nH]1)C(=O)N[C@@H](Cc1c[nH]c2ccccc12)C(=O)N[C@H](Cc1ccccc1)C(N)=O | 4.55 µM | 9.01 µM | – |
| CC(C)CN(NC(=O)[C@@H](Cc1c[nH]c2ccccc12)NC(=O)[C@@H](N)Cc1cnc[nH]1)C(=O)N[C@@H](Cc1c[nH]c2ccccc12)C(N)=O | 85.6 µM | > 10 µM | – |
| C[C@H](NC(=O)N(Cc1ccccc1)NC(=O)C(N)Cc1cnc[nH]1)C(=O)N[C@@H](Cc1c[nH]c2ccccc12)C(=O)N[C@H](Cc1ccccc1)C(=O)N[C@@H](CCCCN)C(N)=O (some centres undefined) | 16.1 µM | 72.4 µM | – |
| C[C@H](NC(=O)N(Cc1cccc2ccccc12)NC(=O)C(N)Cc1cnc[nH]1)C(=O)N[C@@H](Cc1c[nH]c2ccccc12)C(=O)N[C@H](Cc1ccccc1)C(=O)N[C@@H](CCCCN)C(N)=O (some centres undefined) | – | > 10 µM | – |
| C[C@H](N)C(=O)NN(Cc1ccc(O)cc1)C(=O)N[C@@H](C)C(=O)N[C@@H](Cc1c[nH]c2ccccc12)C(=O)N[C@H](Cc1ccccc1)C(=O)N[C@@H](CCCCN)C(N)=O (H-A[azaTyr]AW[dF]K-NH2) | > 10 µM | 36.9 µM | – |
| C[C@H](NC(=O)N(Cc1ccccc1)NC(=O)[C@@H](N)Cc1cnc[nH]1)C(=O)N[C@@H](Cc1c[nH]c2ccccc12)C(=O)N[C@H](C)C(=O)N[C@@H](CCCCN)C(N)=O (H-H[azaPhe]AW[dA]K-NH2) | > 10 µM | > 10 µM | – |
| C[C@H](NC(=O)[C@@H](Cc1ccccc1)NC(=O)[C@H](Cc1c[nH]c2ccccc12)NC(=O)[C@H](C)NC(=O)N(Cc1ccccc1)NC(=O)[C@@H](N)Cc1cnc[nH]1)C(N)=O (H-H[azaPhe]AW[dF]A-NH2) | – | > 10 µM | – |
| C[C@H](NC(=O)N(Cc1ccc(O)cc1)NC(=O)[C@@H](N)Cc1cnc[nH]1)C(=O)N[C@@H](Cc1c[nH]c2ccccc12)C(=O)N[C@H](C)C(=O)N[C@@H](CCCCN)C(N)=O (H-H[azaTyr]AW[dA]K-NH2) | > 10 µM | > 10 µM | – |
| C[C@H](NC(=O)[C@@H](Cc1ccccc1)NC(=O)[C@H](Cc1c[nH]c2ccccc12)NC(=O)[C@H](C)NC(=O)N(Cc1ccc(O)cc1)NC(=O)[C@@H](N)Cc1cnc[nH]1)C(N)=O (H-H[azaTyr]AW[dF]A-NH2) | > 10 µM | > 10 µM | – |
| C[C@H](NC(=O)[C@@H](C)NC(=O)[C@@H](N)Cc1cnc[nH]1)C(=O)NN(Cc1ccccc1)C(=O)N[C@H](Cc1ccccc1)C(=O)N[C@@H](CCCCN)C(N)=O (H-H[dA]A[azaPhe][dF]K-NH2) | > 10 µM | > 10 µM | – |

| Structure (SMILES) | IC50 [1] | IC50 (Platelet glycoprotein 4) | Activity [2] |
| --- | --- | --- | --- |
| C[C@@H](NC(=O)[C@@H](N)Cc1cnc[nH]1)C(=O)NNC(=O)N[C@@H](Cc1c[nH]c2ccccc12)C(=O)N[C@H](Cc1ccccc1)C(=O)N[C@@H](CCCCN)C(N)=O (H-H[dA][azaGly]W[dF]K-NH2) | > 10 µM | > 10 µM | – |
| CC(C)CN(NC(=O)[C@@H](C)NC(=O)[C@@H](N)Cc1cnc[nH]1)C(=O)N[C@@H](Cc1c[nH]c2ccccc12)C(=O)N[C@H](Cc1ccccc1)C(=O)N[C@@H](CCCCN)C(N)=O (H-H[dA][azaLeu]W[dF]K-NH2) | > 10 µM | > 10 µM | – |
| C[C@H](NC(=O)[C@@H](Cc1c[nH]c2ccccc12)NC(=O)[C@@H](N)Cc1cnc[nH]1)C(=O)N[C@@H](Cc1c[nH]c2ccccc12)C(=O)N1CCCN1C(=O)N[C@@H](CCCCN)C(N)=O (H-H[dW]AW[azaPro]K-NH2) | > 10 µM | > 10 µM | – |
| C[C@H](NC(=O)[C@@H](Cc1c[nH]c2ccccc12)NC(=O)[C@@H](N)Cc1c[nH]cn1)C(=O)N[C@@H](Cc1c[nH]c2ccccc12)C(=O)N[C@H](Cc1ccccc1)C(=O)N[C@@H](CCCCN)C(N)=O (H-H[dW]AW[dF]K-NH2) | – | 1.82 µM | – |
| C[C@H](NC(=O)[C@@H](Cc1c[nH]c2ccccc12)NC(=O)[C@@H](N)Cc1cnc[nH]1)C(=O)NN(CCc1ccccc1)C(=O)N[C@H](Cc1ccccc1)C(=O)N[C@@H](CCCCN)C(N)=O (H-H[dW]A[X1][dF]K-NH2) | – | > 10 µM | – |
| CC(C)CN(NC(=O)[C@H](C)NC(=O)[C@@H](Cc1c[nH]c2ccccc12)NC(=O)[C@@H](N)Cc1cnc[nH]1)C(=O)N[C@H](Cc1ccccc1)C(=O)N[C@@H](CCCCN)C(N)=O (H-H[dW]A[azaLeu][dF]K-NH2) | – | > 10 µM | – |
| C[C@H](NC(=O)[C@@H](Cc1c[nH]c2ccccc12)NC(=O)[C@@H](N)Cc1cnc[nH]1)C(=O)NN(Cc1ccccc1)C(=O)N[C@H](C)C(=O)N[C@@H](CCCCN)C(N)=O (H-H[dW]A[azaPhe][dA]K-NH2) | > 10 µM | > 10 µM | – |
| C[C@H](NC(=O)[C@@H](Cc1ccccc1)NC(=O)N(Cc1ccccc1)NC(=O)[C@H](C)NC(=O)[C@@H](Cc1c[nH]c2ccccc12)NC(=O)[C@@H](N)Cc1cnc[nH]1)C(N)=O (H-H[dW]A[azaPhe][dF]A-NH2) | > 10 µM | > 10 µM | – |
| C[C@H](NC(=O)[C@@H](Cc1c[nH]c2ccccc12)NC(=O)[C@@H](N)Cc1cnc[nH]1)C(=O)N1CCCN1C(=O)N[C@H](Cc1ccccc1)C(=O)N[C@@H](CCCCN)C(N)=O (H-H[dW]A[azaPro][dF]K-NH2) | > 10 µM | > 10 µM | – |
| C[C@H](NC(=O)[C@@H](Cc1c[nH]c2ccccc12)NC(=O)[C@@H](N)Cc1cnc[nH]1)C(=O)NN(Cc1ccc(O)cc1)C(=O)N[C@H](Cc1ccccc1)C(=O)N[C@@H](CCCCN)C(N)=O (H-H[dW]A[azaTyr][dF]K-NH2) | – | – | 17% |
| C[C@H](NC(=O)NNC(=O)[C@@H](Cc1c[nH]c2ccccc12)NC(=O)[C@@H](N)Cc1cnc[nH]1)C(=O)N[C@H](Cc1ccccc1)C(=O)N[C@@H](CCCCN)C(N)=O (H-H[dW][azaGly]A[dF]K-NH2) | > 10 µM | > 10 µM | – |
| C[C@@H](NC(=O)[C@H](Cc1c[nH]c2ccccc12)NC(=O)NNC(=O)[C@@H](Cc1c[nH]c2ccccc12)NC(=O)[C@@H](N)Cc1cnc[nH]1)C(=O)N[C@@H](CCCCN)C(N)=O (H-H[dW][azaGly]W[dA]K-NH2) | > 10 µM | > 10 µM | – |
| C[C@H](NC(=O)[C@@H](Cc1ccccc1)NC(=O)[C@H](Cc1c[nH]c2ccccc12)NC(=O)NNC(=O)[C@@H](Cc1c[nH]c2ccccc12)NC(=O)[C@@H](N)Cc1cnc[nH]1)C(N)=O (H-H[dW][azaGly]W[dF]A-NH2) | – | > 10 µM | – |
| CC(C)CN(NC(=O)[C@@H](Cc1c[nH]c2ccccc12)NC(=O)[C@@H](N)Cc1cnc[nH]1)C(=O)N[C@@H](C)C(=O)N[C@H](Cc1ccccc1)C(=O)N[C@@H](CCCCN)C(N)=O (H-H[dW][azaLeu]A[dF]K-NH2) | > 10 µM | 25.9 µM | – |
| CC(C)CN(NC(=O)[C@@H](Cc1c[nH]c2ccccc12)NC(=O)[C@@H](N)Cc1cnc[nH]1)C(=O)N[C@@H](Cc1c[nH]c2ccccc12)C(=O)N[C@H](C)C(=O)N[C@@H](CCCCN)C(N)=O (H-H[dW][azaLeu]W[dA]K-NH2) | > 10 µM | 9.48 µM | – |
| NCCCC[C@H](NC(=O)[C@@H](Cc1ccccc1)NC(=O)[C@H](Cc1c[nH]c2ccccc12)NC(=O)N1CCCN1C(=O)[C@@H](Cc1c[nH]c2ccccc12)NC(=O)[C@@H](N)Cc1cnc[nH]1)C(N)=O (H-H[dW][azaPro]W[dF]K-NH2) | > 10 µM | 9.81 µM | – |
| Cc1[nH]c2ccccc2c1C[C@@H](NC(=O)[C@@H](Cc1c(C)[nH]c2ccccc12)NC(=O)C(C)(C)N)C(N)=O (H-[Aib]-[dTrp(2-Me)]-[dTrp(2-Me)]-NH2) | 0.0629 µM | > 10 µM | – |
| Cc1[nH]c2ccccc2c1C[C@@H](NC(=O)[C@@H](N)Cc1cnc[nH]1)C(=O)N[C@@H](C)C(=O)N[C@@H](Cc1c[nH]c2ccccc12)C(=O)N[C@H](Cc1ccccc1)C(=O)N[C@@H](CCCCN)C(N)=O [EXAMORELIN] (H-H[dTrp(2-Me)]AW[dF]K-NH2) | 0.0159 µM | – | – |
